For 7 compounds, inhibition results are on record in ChEMBL document CHEMBL3272052, “Imidazo[1,2-a]-s-triazine nucleosides. Synthesis and antiviral activity of the N-bridgehead guanine, guanosine, and guanosine monophosphate analogues of imidazo[1,2-a]-s-triazine” (J Med Chem, 1978).

Active and inactive are the calls of the source. No cut-off for these calls is given here.

What all share (type): functional, organism-based
For test [1], the system named is Enterovirus. Briefly: Antiviral activity against Rhinovirus 30 infected in human KB cells assessed as inhibition of virus-induced cytopathic effect after 72 hrs by microscopic analysis relative to control. In general terms: Damage to the host cells serves as the signal in cytopathic effect assays.
Test [2] relates to Enterovirus. The test can be described thus: Antiviral activity against Rhinovirus 13 infected in human KB cells assessed as inhibition of virus-induced cytopathic effect after 72 hrs by microscopic analysis relative to control. The method in brief: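 KB (human nasopharyngeal carcinoma) monolayers, 19-24 h old, were infected with 320 CCID50 of virus. Compound was added within 15 min at one-half-log dilutions from 1000 to 1 µg/mL. After 72 h at 37 °C, CPE and cytotoxicity were scored microscopically (0-4). The virus rating sums the control-minus-treated CPE scores over all levels, halving any level showing partial toxicity.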

Test [3] deals with Enterovirus. The test can be described thus: Antiviral activity against Rhinovirus 8 infected in human KB cells assessed as inhibition of virus-induced cytopathic effect after 72 hrs by microscopic analysis relative to control.
The test system of test [4] is Enterovirus. Briefly: Antiviral activity against Rhinovirus 1A infected in human KB cells assessed as inhibition of virus-induced cytopathic effect after 72 hrs by microscopic analysis relative to control.
Test [5] relates to Enterovirus. The test can be described thus: Antiviral activity against Rhinovirus 2 infected in human KB cells assessed as inhibition of virus-induced cytopathic effect after 72 hrs by microscopic analysis relative to control.

Regarding `Nc1nc(=O)n2ccn([C@@H]3O[C@H](COP(=O)(O)O)[C@@H](O)[C@H]3O)c2n1`, the inhibition entry in the test with Enterovirus [1], in the test with Enterovirus [2], in the test on Enterovirus [3] and in the test with Enterovirus [4] was “inactive” in each case. The inhibition entry in the test with Enterovirus [5] is “Active”.
On to `Nc1nc(=O)n2cc[nH]c2n1`, for which the inhibition entry in the test on Enterovirus [1], with Enterovirus [2], in the test with Enterovirus [3], in the test with Enterovirus [4] and in the test with Enterovirus [5] was “Active” in each case.
For `O=c1nc2n([C@@H]3O[C@H](CO)[C@@H](O)[C@H]3O)ccn2c(=O)[nH]1`, the inhibition entry in the test with Enterovirus [2] is “inactive”.
`O=c1[nH]c(=O)n2ccnc2[nH]1`: in the test on Enterovirus [2], the inhibition result is “inactive”.
Regarding `Nc1nc(=O)n2ccn([C@@H]3O[C@H](CO)[C@@H](O)[C@H]3O)c2n1`, the inhibition entry in the test on Enterovirus [1], with Enterovirus [2] and in the test on Enterovirus [3] was “inactive” each time. The inhibition result with Enterovirus [4] and with Enterovirus [5] was “Active” each time.
`NC(=O)c1ncn([C@@H]2O[C@H](CO)[C@@H](O)[C@H]2O)n1`: the inhibition result with Enterovirus [1], with Enterovirus [2], with Enterovirus [3], in the test with Enterovirus [4] and with Enterovirus [5] was “Active” each time.
For the compound `Nc1nc(=O)n2ccn([C@@H]3O[C@H](COC(=O)c4ccccc4)[C@@H](OC(=O)c4ccccc4)[C@H]3OC(=O)c3ccccc3)c2n1`, in the test with Enterovirus [2], the inhibition entry is “inactive”.
